Data as given in ChEMBL document CHEMBL1155326, “Design, synthesis and evaluation of 4,5-di-substituted acridone ligands with high G-quadruplex affinity and selectivity, together with low toxicity to normal cells” (Bioorg Med Chem Lett, 2009).
One block for each molecule: values may come before it. Active and inactive are the calls of the source. No cut-off for these calls is given here.

Assays:
Nucleic Acid [1] = assay: Binding affinity to human telomeric G4 DNA of sequence 5'-FAM-d(GGG[TTAGGG]3)-TAMRA-3' assessed as change in melting temperature by FRET DNA melting assay; type: nucleic-acid assay
Nucleic Acid [2] = assay: Binding affinity to human Duplex DNA of sequence 5'-FAM-dTATAGCTATA-HEG-TATAGCTATA-TAMRA-3' assessed as change in melting temperature by FRET DNA melting assay; type: nucleic-acid assay
A549 [3] = assay: Cytotoxicity against human A549 cell after 72 hrs by SRB assay; type: functional, cell-based; conditions: A549, 72 h
IMR-90 (Homo sapiens) = assay: Cytotoxicity against human IMR90 cell after 72 hrs by SRB assay; conditions: IMR-90, 72 h
[4] = Cytotoxicity against human IMR90 cell after 72 hrs by SRB assay; type: cell-based; conditions: IMR-90, 72 h
MCF7 [5] = assay: Cytotoxicity against human MCF7 cell after 72 hrs by SRB assay; type: functional, cell-based; conditions: MCF7, 72 h
MCF7 [6] = assay: Cytotoxicity against human MCF7 by SRB assay; type: functional, cell-based
MCF7 [7] = assay: Cytotoxic activity in human MCF7 cell assessed as number of scenescence cell at 10 uM after 1 week; type: functional
Outline: (§1)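 Long-term MCF7 or A549 cultures were dosed at the start and then re-dosed three times weekly. At each re-dose the medium was discarded, cells were PBS-washed, and fresh medium plus compound was added. For staining, 1 × 10^5 cells per well were plated in medium with compound. After 24 h they were stained for senescence-associated β-galactosidase, and blue cells were counted by microscopy.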

MCF7 [8] = assay: Cytotoxic activity in human MCF7 cell assessed as number of scenescence cell at 10 uM after 3 weeks; type: functional; outline: as §1
MCF7 [9] = assay: Cytotoxic activity in human MCF7 cell assessed as number of scenescence cell at 10 uM after 4 weeks; type: functional; outline: as §1
MCF7 [10] = assay: Cytotoxic activity in human MCF7 cell assessed as number of scenescence cell at 10 uM after 5 weeks; type: functional; outline: as §1
MCF7 [11] = assay: Cytotoxic activity in human MCF7 cell assessed by number of scenescence cell at 25 uM after 1 week; type: functional; outline: as §1
MCF7 [12] = assay: Cytotoxic activity in human MCF7 cell assessed by number of scenescence cell at 25 uM after 3 weeks; type: functional; outline: as §1
MCF7 [13] = assay: Cytotoxic activity in human MCF7 cell assessed by number of scenescence cell at 35 uM after 1 week; type: functional; outline: as §1
A549 [14] = assay: Cytotoxic activity in human A549 cell assessed by number of scenescence cell at 10 uM after 1 weeks; type: functional; outline: as §1
A549 [15] = assay: Cytotoxic activity in human A549 cell assessed by number of scenescence cell at 10 uM after 3 weeks; type: functional; outline: as §1
A549 [16] = assay: Cytotoxic activity in human A549 cell assessed by number of scenescence cell at 10 uM after 4 weeks; type: functional; outline: as §1
A549 [17] = assay: Cytotoxic activity in human A549 cell assessed by number of scenescence cell at 10 uM after 5 weeks; type: functional; outline: as §1
A549 [18] = assay: Cytotoxic activity in human A549 cell assessed by number of scenescence cell at 25 uM after 1 week; type: functional; outline: as §1
A549 [19] = assay: Cytotoxic activity in human A549 cell assessed by number of scenescence cell at 25 uM after 3 weeks; type: functional; outline: as §1
A549 [20] = assay: Cytotoxic activity in human A549 cell assessed by number of scenescence cell at 25 uM after 4 weeks; type: functional; outline: as §1
A549 [21] = assay: Cytotoxic activity in human A549 cell assessed by number of scenescence cell at 25 uM after 5 weeks; type: functional; outline: as §1
A549 [22] = assay: Cytotoxic activity in human A549 cell assessed by number of scenescence cell at 35 uM after 1 week; type: functional; outline: as §1
A549 [23] = assay: Cytotoxic activity in human A549 cell assessed by number of scenescence cell at 35 uM after 3 weeks; type: functional; outline: as §1
A549 [24] = assay: Cytotoxic activity in human A549 cell assessed by number of scenescence cell at 35 uM after 4 weeks; type: functional; outline: as §1
A549 [25] = assay: Cytotoxic activity in human A549 cell assessed by number of scenescence cell at 35 uM after 5 weeks; type: functional; outline: as §1
Nucleic Acid [26] = assay: Telomere shortening in DNA assessed by measuring telomere length after 6 weeks; type: nucleic-acid assay
[27] = target: Telomerase reverse transcriptase (Homo sapiens) (UniProt O14746); assay: Inhibition of Telomerase by TRAP-LIG assay
Sequence of Telomerase reverse transcriptase (Homo sapiens) (O14746 whole entry): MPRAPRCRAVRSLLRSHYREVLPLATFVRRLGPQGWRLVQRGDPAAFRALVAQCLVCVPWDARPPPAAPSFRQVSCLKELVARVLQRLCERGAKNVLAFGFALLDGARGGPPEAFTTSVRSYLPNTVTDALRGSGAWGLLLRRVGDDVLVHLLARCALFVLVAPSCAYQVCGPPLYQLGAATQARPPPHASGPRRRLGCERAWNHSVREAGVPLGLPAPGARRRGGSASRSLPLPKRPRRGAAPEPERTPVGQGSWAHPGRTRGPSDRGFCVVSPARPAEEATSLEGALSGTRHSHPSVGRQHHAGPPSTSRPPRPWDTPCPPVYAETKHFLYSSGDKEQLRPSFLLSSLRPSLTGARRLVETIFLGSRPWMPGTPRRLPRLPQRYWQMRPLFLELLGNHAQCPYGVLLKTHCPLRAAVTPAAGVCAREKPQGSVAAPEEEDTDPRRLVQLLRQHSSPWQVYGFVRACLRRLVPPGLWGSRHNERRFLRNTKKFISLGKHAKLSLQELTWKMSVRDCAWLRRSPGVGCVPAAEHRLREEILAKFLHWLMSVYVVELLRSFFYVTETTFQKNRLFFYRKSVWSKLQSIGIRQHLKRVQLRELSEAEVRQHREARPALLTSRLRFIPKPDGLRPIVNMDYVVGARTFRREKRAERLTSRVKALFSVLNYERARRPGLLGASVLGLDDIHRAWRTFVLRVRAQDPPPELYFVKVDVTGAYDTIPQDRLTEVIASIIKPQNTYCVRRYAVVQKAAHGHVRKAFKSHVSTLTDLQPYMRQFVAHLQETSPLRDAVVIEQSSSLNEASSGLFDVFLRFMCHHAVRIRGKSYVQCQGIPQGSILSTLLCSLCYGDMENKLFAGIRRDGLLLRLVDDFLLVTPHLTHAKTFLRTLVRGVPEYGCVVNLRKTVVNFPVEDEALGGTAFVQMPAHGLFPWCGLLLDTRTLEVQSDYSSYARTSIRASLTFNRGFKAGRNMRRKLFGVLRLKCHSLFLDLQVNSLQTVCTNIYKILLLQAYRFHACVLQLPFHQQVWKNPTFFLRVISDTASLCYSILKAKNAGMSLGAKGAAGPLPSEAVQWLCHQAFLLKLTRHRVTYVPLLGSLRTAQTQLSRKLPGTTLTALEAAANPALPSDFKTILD

MCF7 (Homo sapiens) [28] = assay: Cytotoxicity against human MCF7 at 10 uM by assessed as population doublings SRB assay
MCF7 [29] = assay: Cytotoxic activity in human MCF7 cell assessed by number of scenescence cell at 5 uM after 4 weeks; type: functional; outline: as §1
MCF7 [30] = assay: Cytotoxic activity in human MCF7 cell assessed by number of scenescence cell at 5 uM after 5 weeks; type: functional; outline: as §1
MCF7 [31] = assay: Cytotoxic activity in human MCF7 cell assessed by number of scenescence cell at 15 uM after 4 weeks; type: functional; outline: as §1
MCF7 [32] = assay: Cytotoxic activity in human MCF7 cell assessed by number of scenescence cell at 15 uM after 5 weeks; type: functional; outline: as §1
MCF7 (Homo sapiens) [33] = assay: Cytotoxicity against human MCF7 cell after 72 hrs by SRB assay; conditions: MCF7, 72 h

ΔTm (Nucleic Acid [1]): 33 °C | ΔTm (Nucleic Acid [2]): 2.5 °C
Structure (SMILES): O=C(Nc1ccc(NCCCN2CCCC2)cc1)c1cccc2c(=O)c3cccc(C(=O)Nc4ccc(NCCCN5CCCC5)cc4)c3[nH]c12
IC50 (A549 [3]): 66 µM | IC50 (IMR-90 (Homo sapiens)): > 100 µM

ΔTm (Nucleic Acid [1]): 15 °C | ΔTm (Nucleic Acid [2]): 0 °C
Structure (SMILES): Cn1cc(NC(=O)c2cccc3c(=O)c4cccc(C(=O)Nc5cc(C(=O)NCCCN6CCCC6)n(C)c5)c4[nH]c23)cc1C(=O)NCCCN1CCCC1
IC50 (A549 [3]): 21 µM | IC50 (IMR-90 (Homo sapiens)): > 100 µM

ΔTm (Nucleic Acid [1]): 22.5 °C | ΔTm (Nucleic Acid [2]): 0.75 °C
Structure (SMILES): O=C(CCCCN1CCCC1)Nc1ccc(NC(=O)c2cccc3c(=O)c4cccc(C(=O)Nc5ccc(NC(=O)CCCCN6CCCC6)cc5)c4[nH]c23)cc1
IC50 [4]: 2 µM | IC50 (A549 [3]): 43 µM | IC50 (MCF7 [5]): > 100 µM

ΔTm (Nucleic Acid [1]): 15 °C | ΔTm (Nucleic Acid [2]): 0 °C
Structure (SMILES): O=C(CCCN1CCCC1)Nc1ccc(NC(=O)c2cccc3c(=O)c4cccc(C(=O)Nc5ccc(NC(=O)CCCN6CCCC6)cc5)c4[nH]c23)cc1
IC50 (A549 [3]): 8 µM | IC50 (IMR-90 (Homo sapiens)): > 100 µM

ΔTm (Nucleic Acid [1]): 25.5 °C | ΔTm (Nucleic Acid [2]): 0.5 °C
Structure (SMILES): O=C(CN1CCCC1)Nc1ccc(NC(=O)c2cccc3c(=O)c4cccc(C(=O)Nc5ccc(NC(=O)CN6CCCC6)cc5)c4[nH]c23)cc1
IC50 (A549 [3]): > 100 µM | IC50 (IMR-90 (Homo sapiens)): > 100 µM

ΔTm (Nucleic Acid [1]): 31 °C | ΔTm (Nucleic Acid [2]): 2.5 °C
Structure (SMILES): CN(C)CCCNc1ccc(NC(=O)c2cccc3c(=O)c4cccc(C(=O)Nc5ccc(NCCCN(C)C)cc5)c4[nH]c23)cc1
IC50 (A549 [3]): > 100 µM | IC50 (IMR-90 (Homo sapiens)): > 100 µM

ΔTm (Nucleic Acid [1]): 29 °C | ΔTm (Nucleic Acid [2]): 3 °C | Activity (Nucleic Acid [26]): inactive | Activity [27]: inactive
Structure (SMILES): O=C(CCN1CCCC1)Nc1cccc(NC(=O)c2cccc3c(=O)c4cccc(C(=O)Nc5cccc(NC(=O)CCN6CCCC6)c5)c4[nH]c23)c1
IC50 (A549 [3]): > 100 µM | IC50 (MCF7 [6]): 84 µM | Activity (MCF7 [7]): 2% | Activity (MCF7 [8]): 3% | Activity (MCF7 [9]): 0% | Activity (MCF7 [10]): 1% | Activity (MCF7 [11]): 3% | Activity (MCF7 [12]): 25% | Activity (MCF7 [13]): 12% | Activity (A549 [14]): 0% | Activity (A549 [15]): 12% | Activity (A549 [16]): 0% | Activity (A549 [17]): 0% | Activity (A549 [18]): 9% | Activity (A549 [19]): 21% | Activity (A549 [20]): 0% | Activity (A549 [21]): 0% | Activity (A549 [22]): 8% | Activity (A549 [23]): 30% | Activity (A549 [24]): 0% | Activity (A549 [25]): 0% | IC50 (IMR-90 (Homo sapiens)): > 100 µM | Activity (MCF7 (Homo sapiens) [28]): 17.5

ΔTm (Nucleic Acid [1]): 15 °C | ΔTm (Nucleic Acid [2]): 0.5 °C
Structure (SMILES): O=C(CCn1ccnc1)Nc1ccc(NC(=O)c2cccc3c(=O)c4cccc(C(=O)Nc5ccc(NC(=O)CCn6ccnc6)cc5)c4[nH]c23)cc1
IC50 (A549 [3]): 19 µM | IC50 (IMR-90 (Homo sapiens)): > 100 µM

ΔTm (Nucleic Acid [1]): 31 °C | ΔTm (Nucleic Acid [2]): 1.5 °C
Structure (SMILES): O=C(CCN1CCCCC1)Nc1ccc(NC(=O)c2cccc3c(=O)c4cccc(C(=O)Nc5ccc(NC(=O)CCN6CCCCC6)cc5)c4[nH]c23)cc1
IC50 (A549 [3]): > 100 µM | IC50 (IMR-90 (Homo sapiens)): > 100 µM

ΔTm (Nucleic Acid [1]): 32 °C | ΔTm (Nucleic Acid [2]): 2.5 °C | Activity (Nucleic Acid [26]): inactive | Activity [27]: inactive
Structure (SMILES): CN(C)CCC(=O)Nc1ccc(NC(=O)c2cccc3c(=O)c4cccc(C(=O)Nc5ccc(NC(=O)CCN(C)C)cc5)c4[nH]c23)cc1
IC50 (A549 [3]): 15 µM | Activity (MCF7 [29]): 2% | Activity (MCF7 [30]): 2% | Activity (MCF7 [31]): 0% | Activity (MCF7 [32]): 5% | IC50 (IMR-90 (Homo sapiens)): > 100 µM

ΔTm (Nucleic Acid [1]): 0 °C | ΔTm (Nucleic Acid [2]): 0 °C
Structure (SMILES): O=C(CCC(=O)N1CCCC1)Nc1ccc(NC(=O)c2cccc3c(=O)c4cccc(C(=O)Nc5ccc(NC(=O)CCC(=O)N6CCCC6)cc5)c4[nH]c23)cc1
IC50 (A549 [3]): 27 µM | IC50 (IMR-90 (Homo sapiens)): > 100 µM

ΔTm (Nucleic Acid [1]): 24.5 °C | ΔTm (Nucleic Acid [2]): 0 °C
Structure (SMILES): O=C(CCNC1CCCCC1)Nc1ccc(NC(=O)c2cccc3c(=O)c4cccc(C(=O)Nc5ccc(NC(=O)CCNC6CCCCC6)cc5)c4[nH]c23)cc1
IC50 (A549 [3]): 31 µM | IC50 (IMR-90 (Homo sapiens)): > 100 µM

ΔTm (Nucleic Acid [1]): 31 °C | ΔTm (Nucleic Acid [2]): 1.5 °C
Structure (SMILES): CN1CCN(CCC(=O)Nc2ccc(NC(=O)c3cccc4c(=O)c5cccc(C(=O)Nc6ccc(NC(=O)CCN7CCN(C)CC7)cc6)c5[nH]c34)cc2)CC1
IC50 (A549 [3]): > 100 µM | IC50 (IMR-90 (Homo sapiens)): > 100 µM

ΔTm (Nucleic Acid [1]): 34 °C | ΔTm (Nucleic Acid [2]): 2.5 °C
Structure (SMILES): O=C(CCN1CCCC1)Nc1ccc(NC(=O)c2cccc3c(=O)c4cccc(C(=O)Nc5ccc(NC(=O)CCN6CCCC6)cc5)c4[nH]c23)cc1
IC50 (A549 [3]): 16 µM | IC50 (IMR-90 (Homo sapiens)): > 100 µM

ΔTm (Nucleic Acid [1]): 19 °C | ΔTm (Nucleic Acid [2]): 0 °C
Structure (SMILES): O=C(CCN1CCOCC1)Nc1ccc(NC(=O)c2cccc3c(=O)c4cccc(C(=O)Nc5ccc(NC(=O)CCN6CCOCC6)cc5)c4[nH]c23)cc1
IC50 (A549 [3]): > 100 µM | IC50 (MCF7 (Homo sapiens) [33]): > 100 µM | IC50 (IMR-90 (Homo sapiens)): > 100 µM

ΔTm (Nucleic Acid [1]): 7 °C | ΔTm (Nucleic Acid [2]): 1 °C
Structure (SMILES): CN(C)CCCNC(=O)c1cccc2c(=O)c3cccc(C(=O)NCCCN(C)C)c3[nH]c12
IC50 (A549 [3]): 62 µM | IC50 (IMR-90 (Homo sapiens)): > 100 µM

ΔTm (Nucleic Acid [1]): 28 °C | ΔTm (Nucleic Acid [2]): 1.5 °C
Structure (SMILES): CN1CCN(CCCNc2ccc(NC(=O)c3cccc4c(=O)c5cccc(C(=O)Nc6ccc(NCCCN7CCN(C)CC7)cc6)c5[nH]c34)cc2)CC1
IC50 (A549 [3]): > 100 µM | IC50 (IMR-90 (Homo sapiens)): > 100 µM

ΔTm (Nucleic Acid [1]): 11 °C | ΔTm (Nucleic Acid [2]): 0.5 °C
Structure (SMILES): O=C(CCN1CCCC1)Nc1ccc(NC(=O)c2cccc3c(=O)c4ccccc4[nH]c23)cc1
IC50 (A549 [3]): 16 µM | IC50 (MCF7 (Homo sapiens) [33]): 9 µM | IC50 (IMR-90 (Homo sapiens)): 7.5 µM

ΔTm (Nucleic Acid [1]): 20 °C | ΔTm (Nucleic Acid [2]): 0 °C
Structure (SMILES): O=C(Nc1ccc(NCCCN2CCOCC2)cc1)c1cccc2c(=O)c3cccc(C(=O)Nc4ccc(NCCCN5CCOCC5)cc4)c3[nH]c12
IC50 (A549 [3]): > 100 µM | IC50 (MCF7 (Homo sapiens) [33]): > 100 µM | IC50 (IMR-90 (Homo sapiens)): > 100 µM
